In the library only some 2.5% were active in any assay of this set; here they are far more common.
NPY-Y2 antag: antagonists of human neuropeptide Y receptor Y2. P49146. NPY-Y2 expressing cells, antagonist mode. inhibition, % at 2.7 µM. hit rate 0.99% among 140,000; in the data active = inhibition above about 17%
NPY1 pot ag: potentiators or agonists of human neuropeptide Y receptor Y1; P25929; NPY-Y1 expressing cells, potentiator/agonist activation; activation, % at 3.6 µM; hit rate 0.37% among 220,000; AID 1304; in the data active = activation above about 33%, passing the limit was not always enough;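 also: cells stimulated with NPY at EC10 then isoproterenol at EC100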
Target sequence (P25929 whole entry, looked up): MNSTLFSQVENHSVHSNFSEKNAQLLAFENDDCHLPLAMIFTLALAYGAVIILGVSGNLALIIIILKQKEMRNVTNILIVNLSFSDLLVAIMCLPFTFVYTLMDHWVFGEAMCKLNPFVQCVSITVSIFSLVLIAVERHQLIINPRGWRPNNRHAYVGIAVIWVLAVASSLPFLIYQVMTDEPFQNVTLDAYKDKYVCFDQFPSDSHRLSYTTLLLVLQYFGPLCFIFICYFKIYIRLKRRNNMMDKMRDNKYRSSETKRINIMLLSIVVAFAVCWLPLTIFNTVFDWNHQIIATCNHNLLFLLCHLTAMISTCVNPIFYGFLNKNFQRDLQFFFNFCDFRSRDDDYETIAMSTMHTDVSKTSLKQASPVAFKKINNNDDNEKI
NPY Y1 blocker: blocks the human neuropeptide Y Y1 receptor; P25929; HEK293-CNG Y1 cells, membrane potential fluorescence; NPY at EC95, then isoproterenol; inhibition, % at 3.6 µM; hit rate 1% among 200,000; AID 1040;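 active = inhibition above the campaign mean inhibition of all tested compounds plus 3 SD, cut at about 20% in these data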
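Test system – HEK293 Y1/CNG channel cell line · Also added – NPY agonist 25 nM, then isoproterenol 1 µM plus Ro 20-1724 25 µM · Compound dosing – one concentration, 3.6 µM, in 0.4% DMSO · Schedule – compound incubation 1 h at room temperature, readout 45 min post-stimulation · Technique – fluorescence, membrane potential probe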
NPY2 pot ag: human NPY-Y2 potentiation or agonism, primary screen; cells expressing NPY-Y2, potentiator/agonist read-out; activation, % at 3.6 µM; hit rate 0.45% among 220,000; P49146; AID 1359; in the data active = activation above about 27%;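 also: cells stimulated with NPY near EC25 plus isoproterenol at EC100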
Insulin prom up: MIN6 insulin promoter up-regulation | hit rate 0.3% among 190,000 | MIN6 insulin promoter-GFP reporter, high-content imaging; stronger effect = higher value | z-score at 5 µM;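 active = z-score above 3 at 5 µM with at least 500 cells counted in the well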
INS promoter inh: TRM-6 insulin promoter activity inhibition. TRM-6 cells, insulin promoter-eGFP reporter, imaging; reporter expression induced with tamoxifen. inhibition, % at 2 µM. hit rate 0.9% among 130,000. AID 1273;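 active = inhibition above the mean plus 3 SD, with well images judged a real hit on visual review, cut at about 60% in these data, passing the limit was not always enough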
Large screens that a line does not name were inactive.

CCCCCCCCNc1ncnc2ccccc12	none (no result: Insulin prom up)
CSc1ncccc1C(=O)OCC(=O)c1cccs1	none (no result: NPY-Y2 antag)
Cc1cc(C)cc(NC(=O)Nc2ccc(-n3ccc(C(F)(F)F)n3)cc2)c1	none (no result: NPY-Y2 antag, NPY Y1 blocker, INS promoter inh)
CC(C)(C)n1nnnc1C(c1ccc(F)cc1)N(Cc1ccc(F)cc1)Cc1ccco1 (configuration not stated)	NPY-Y2 antag 27, NPY Y1 blocker 47
Cn1cc(SCC(=O)O)c2ccccc21	INS promoter inh 83 (no result: Insulin prom up)
Cc1cccc(CSCCNC(=O)c2ccc(CN3CCOCC3)cc2)c1	INS promoter inh 71
COc1cc(C2NC(=O)NC(C)=C2C(C)=O)ccc1O (configuration not stated)	none (no result: NPY-Y2 antag, NPY Y1 blocker, INS promoter inh)
CC1CCCCN1c1nnc(NC(=O)c2cc(-c3ccc(Br)cc3)on2)s1 (configuration not stated)	none (no result: INS promoter inh)
Clc1ccc(COn2ccnc2)cc1Cl	none (no result: NPY-Y2 antag, INS promoter inh)
CSc1nc2ccccc2n1C(=O)Oc1ccccc1	INS promoter inh 86.7
Cc1ccc(-n2c(=O)c3ccccc3n(CC(=O)NCc3ccco3)c2=O)cc1	INS promoter inh 73 (no result: NPY-Y2 antag)
COc1ccc(N2CCN(C(=O)CN(c3ccc(Br)cc3)S(C)(=O)=O)CC2)cc1	INS promoter inh 75.0
Cn1c(=O)c2c(nc(N3CCN(c4ccc([N+](=O)[O-])cc4)CC3)n2C)n(C)c1=O	none (no result: NPY-Y2 antag, NPY Y1 blocker, INS promoter inh)
COc1ccc(CSc2n[nH]c(C)n2)cc1Br	none (no result: INS promoter inh)
C=COCCNC(=S)N1CCOCCOCCN(C(=S)NCCOC=C)CCOCC1	none (no result: NPY-Y2 antag)
CC(C)CCNC(=O)c1nnc(Cc2ccc(Cl)cc2)o1	none (no result: INS promoter inh)
c1ccc(CN2CCC(Nc3nc(-c4cccnc4)nc4ccccc34)CC2)cc1	none (no result: NPY-Y2 antag, INS promoter inh)
CCC(=O)c1ccc(OCC(O)CN(CCc2ccccc2)Cc2ccccc2)cc1 (configuration not stated)	none (no result: INS promoter inh)
Nc1nc(-c2ccccc2)c(N=Nc2cccc3ccccc23)s1	NPY1 pot ag 110.7, NPY2 pot ag 96.6 (no result: Insulin prom up, INS promoter inh)
Nc1c(C(=O)Nc2ccccc2)c2nc3ccccc3nc2n1-c1ccc(O)cc1	NPY1 pot ag 55.2, NPY2 pot ag 45.9 (no result: NPY-Y2 antag, NPY Y1 blocker, INS promoter inh)
O=C(Nc1nnc(C2CC2)s1)c1ccc(Cl)c(S(=O)(=O)N2CCc3ccccc3C2)c1	INS promoter inh 60.0
Nc1ccc2c(c1)CC(=O)c1ccccc1S2	Insulin prom up inconclusive, INS promoter inh 77
COC(=O)c1ccc2c(=O)n(-c3ccccc3F)c(=S)[nH]c2c1	INS promoter inh 100 (no result: NPY-Y2 antag)
CCn1c(C)nc([N+](=O)[O-])c1C(=O)O	none (no result: NPY-Y2 antag, Insulin prom up)
Cc1noc(C)c1CSc1nc2ccccc2c(=O)n1-c1ccc(Cl)cc1	NPY-Y2 antag 32.2, NPY Y1 blocker 27.5
O=C(c1cccs1)n1nc(-c2cccnc2)nc1NCc1ccco1	none (no result: NPY-Y2 antag, INS promoter inh)
Cc1cc(NS(=O)(=O)c2ccc(NC(=S)Nc3ccc(Cl)cc3C)cc2)no1	none (no result: NPY-Y2 antag, NPY Y1 blocker, INS promoter inh)
O=C(Nc1nnc(SCc2c(Cl)cccc2Cl)s1)c1ccc2ncsc2c1	none (no result: NPY-Y2 antag, INS promoter inh)
CCN(CC)CC(O)COc1ccccc1C(=O)CCc1ccccc1 (configuration not stated)	NPY1 pot ag 51, NPY2 pot ag 39 (no result: INS promoter inh)
O=C(CNC(=S)N(Cc1ccccc1)Cc1cccnc1)N1CCOCC1	none (no result: NPY-Y2 antag)
O=C(OCC(=O)N1CCCc2ccccc21)c1ccc(Cl)nc1	INS promoter inh 80.0
Cc1ccc(NC(=O)Cn2c(=O)oc3cc(S(=O)(=O)N4CCC(C)CC4)ccc32)cc1C	none (no result: INS promoter inh)
COc1ccc(OC)c(-n2c(SCC(=O)Nc3cc(C)on3)nnc2-c2c[nH]c3ccccc23)c1	none (no result: INS promoter inh)
C=CCNC(=O)/C(=C\c1ccc(Br)cc1)NC(=O)c1ccccc1OC	Insulin prom up 3.42 (no result: NPY-Y2 antag, INS promoter inh)
Cc1ccc(/C=N/NC(=O)c2ccc3nc[nH]c3c2)s1	none (no result: NPY-Y2 antag, Insulin prom up)
Cc1cc(S(=O)(=O)N2CCCC2)ccc1OCC(=O)N1CCOCC1	INS promoter inh 78
CCC(=O)Nc1cc(C)c(NC(=O)C23CC4CC(CC(C4)C2)C3)cn1	INS promoter inh 75.7 (no result: Insulin prom up)
O=C(c1ccccc1)N1CCN(C(=O)c2ccncc2)CC1	none (no result: Insulin prom up)
Cc1ccc(-n2c(=O)cc(N3CC(C)CC(C)C3)[nH]c2=O)cc1 (configuration not stated)	INS promoter inh 72.7
COc1ccccc1N1CCN(S(=O)(=O)Cc2ccccc2Cl)CC1	INS promoter inh 88.9
COc1ccc(C(=O)Nc2ccc(Cl)cc2C(=O)NCc2ccco2)cc1	NPY-Y2 antag 19, NPY Y1 blocker 25 (no result: Insulin prom up)
CCOc1ccc(-c2csc3ncn(-c4ccc(OC)cc4)c(=O)c23)cc1	none (no result: NPY-Y2 antag, INS promoter inh)
CCN=c1scc(-c2cccs2)n1/N=C/c1cc(OC)ccc1O	none
CC(=O)NNc1ncnc2c1cnn2-c1ccc(C)c(Cl)c1	none (no result: NPY-Y2 antag)
CCOC(=O)n1c(SCC(N)=O)nc2ccccc21	none
O=C(NC1CCCCCC1)c1cc(S(=O)(=O)N2CCCCC2)ccc1N1CCOCC1	NPY Y1 blocker 21 (no result: NPY-Y2 antag)
CCCn1c(=O)c2ccccc2n2c(SCc3cc(=O)n4ccsc4n3)nnc12	NPY Y1 blocker 21 (no result: Insulin prom up)
Cc1[nH]nc2c1C1(C(=O)N(Cc3ccc(Cl)cc3)c3ccccc31)C(C#N)=C(N)O2 (configuration not stated)	none
CS(=O)(=O)N(CC(=O)N1CCCC1)c1ccc(OCc2ccccc2)cc1	INS promoter inh 75.0
O=C(COc1ccc(/C=N/NS(=O)(=O)c2ccccc2)cc1)Nc1cccc(Cl)c1	NPY-Y2 antag 17.5, NPY Y1 blocker 42.9
CC1CN(C(=O)c2cc3cc([N+](=O)[O-])ccc3s2)CC(C)O1 (configuration not stated)	none (no result: NPY-Y2 antag)
Cc1ccc2ccccc2c1Cn1c(-n2ccnc2)nc2c1c(=O)n(C)c(=O)n2C	none
CCOC(=O)C(NC(C)=O)C(=O)Nc1c(C)cccc1C (configuration not stated)	none (no result: NPY-Y2 antag, INS promoter inh)
CCCc1[nH][nH]c(=O)c1C(c1cccc(Cl)c1)C(C#N)C#N (configuration not stated)	NPY-Y2 antag 57.8, NPY Y1 blocker 50.4
Cc1cccc(C)c1OCC(O)CNC(C)C (configuration not stated)	none

High-throughput results from PubChem.
